# Reference: ChEMBL document CHEMBL5653631, “A Potent and Selective ULK1 Inhibitor Suppresses Autophagy and Sensitizes Cancer Cells to Nutrient Stress” (iScience, 2018)
# Tests used:
# [1] = target: T1, Aurora kinase C (Homo sapiens) (UniProt Q9UQB9); assay: Inhibition of human recombinant AurC at 40 nM in presence of ATP by radiometric assay relative to control
# T1 sequence (whole entry): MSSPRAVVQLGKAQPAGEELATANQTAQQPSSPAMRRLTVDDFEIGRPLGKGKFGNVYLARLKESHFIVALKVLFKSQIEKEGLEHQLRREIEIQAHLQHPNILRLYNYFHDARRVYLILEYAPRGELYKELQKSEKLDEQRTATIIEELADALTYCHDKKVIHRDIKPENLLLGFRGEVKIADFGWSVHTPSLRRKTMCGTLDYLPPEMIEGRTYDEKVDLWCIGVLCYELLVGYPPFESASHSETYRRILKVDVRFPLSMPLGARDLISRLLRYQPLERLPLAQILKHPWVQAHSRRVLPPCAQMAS
# Procedure, shortened: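 Part of a radiometric in vitro activity panel of 327 recombinant human kinases. Each kinase was tested in duplicate at one inhibitor concentration. Activity remaining was expressed as a percentage of the vehicle control, and percent inhibition was taken as 100 minus that value.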
# [2] = target: Tyrosine-protein kinase Fyn (Homo sapiens) (UniProt P06241); assay: Inhibition of human recombinant FYN at 40 nM related to control ULK1
# [3] = target: Platelet-derived growth factor receptor beta (Homo sapiens) (UniProt P09619); assay: Inhibition of human recombinant PDGFRb at 40 nM related to control ULK1
# [4] = target: Serine/threonine-protein kinase 32B (Homo sapiens) (UniProt Q9NY57); assay: Inhibition of human recombinant YANK2 at 500 nM in presence of ATP by radiometric assay relative to control
# [5] = target: RAC-beta serine/threonine-protein kinase (Homo sapiens) (UniProt P31751); assay: Inhibition of human recombinant AKT2 at 500 nM related to control ULK1
# [6] = target: Dual specificity protein kinase CLK4 (Homo sapiens) (UniProt Q9HAZ1); assay: Inhibition of human recombinant CLK4 at 500 nM related to control ULK1
# [7] = target: Epidermal growth factor receptor (Homo sapiens) (UniProt P00533); assay: Inhibition of human recombinant EGFR at 500 nM related to control ULK1
# [8] = target: Serine/threonine-protein kinase ULK1 (Homo sapiens, UniProt O75385); assay: Inhibition of human ULK1
# [9] = target: Epithelial discoidin domain-containing receptor 1 (Homo sapiens) (UniProt Q08345); assay: Inhibition of human recombinant DDR1 at 15 nM in presence of ATP by radiometric assay relative to control
# [10] = target: Serine/threonine-protein kinase MRCK alpha (Homo sapiens) (UniProt Q5VT25); assay: Inhibition of human recombinant MRCKa at 15 nM in presence of ATP by radiometric assay relative to control
# [11] = target: Serine/threonine-protein kinase tousled-like 2 (Homo sapiens) (UniProt Q86UE8); assay: Inhibition of human recombinant TLK2 at 15 nM in presence of ATP by radiometric assay relative to control
# [12] = target: Calcium/calmodulin-dependent protein kinase kinase 2 (Homo sapiens) (UniProt Q96RR4); assay: Inhibition of human recombinant CaMKK2 at 15 nM related to control ULK1
# [13] = target: T2, Tyrosine-protein kinase JAK3 (Homo sapiens) (UniProt P52333); assay: Inhibition of human recombinant JAK3 at 15 nM related to control ULK1
# T2 sequence (whole entry): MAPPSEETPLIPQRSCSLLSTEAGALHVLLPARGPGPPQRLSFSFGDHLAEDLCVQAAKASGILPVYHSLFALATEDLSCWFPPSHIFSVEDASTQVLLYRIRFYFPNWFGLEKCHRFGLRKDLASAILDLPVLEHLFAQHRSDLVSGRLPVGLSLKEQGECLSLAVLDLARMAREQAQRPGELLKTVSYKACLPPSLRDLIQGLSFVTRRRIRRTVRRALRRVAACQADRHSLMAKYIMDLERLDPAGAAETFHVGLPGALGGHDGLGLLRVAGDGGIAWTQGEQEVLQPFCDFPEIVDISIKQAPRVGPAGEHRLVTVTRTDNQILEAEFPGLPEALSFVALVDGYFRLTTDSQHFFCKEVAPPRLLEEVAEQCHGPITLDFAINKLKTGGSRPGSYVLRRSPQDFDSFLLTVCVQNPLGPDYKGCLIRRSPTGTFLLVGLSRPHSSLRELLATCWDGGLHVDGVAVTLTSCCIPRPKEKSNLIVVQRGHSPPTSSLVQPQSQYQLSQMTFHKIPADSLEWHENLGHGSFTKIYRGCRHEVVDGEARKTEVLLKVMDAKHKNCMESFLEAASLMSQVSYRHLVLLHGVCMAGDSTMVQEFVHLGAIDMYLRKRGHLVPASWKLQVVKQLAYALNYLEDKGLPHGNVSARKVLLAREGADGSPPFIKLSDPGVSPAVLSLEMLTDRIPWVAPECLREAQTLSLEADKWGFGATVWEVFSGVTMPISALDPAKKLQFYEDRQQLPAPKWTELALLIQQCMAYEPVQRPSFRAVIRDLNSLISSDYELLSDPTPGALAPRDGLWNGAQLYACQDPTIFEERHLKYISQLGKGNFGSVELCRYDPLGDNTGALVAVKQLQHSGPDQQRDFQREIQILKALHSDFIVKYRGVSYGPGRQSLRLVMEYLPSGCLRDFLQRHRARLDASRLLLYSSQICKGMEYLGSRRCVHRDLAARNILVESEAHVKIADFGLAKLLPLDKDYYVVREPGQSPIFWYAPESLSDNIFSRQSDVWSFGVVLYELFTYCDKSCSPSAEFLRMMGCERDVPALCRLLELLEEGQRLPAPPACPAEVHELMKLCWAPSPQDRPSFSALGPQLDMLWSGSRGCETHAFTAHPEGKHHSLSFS
# [14] = target: TRAF2 and NCK-interacting protein kinase (Homo sapiens) (UniProt Q9UKE5); assay: Inhibition of human recombinant TNIK at 15 nM related to control ULK1
# Sequence of RAC-beta serine/threonine-protein kinase (Homo sapiens) (P31751 whole entry): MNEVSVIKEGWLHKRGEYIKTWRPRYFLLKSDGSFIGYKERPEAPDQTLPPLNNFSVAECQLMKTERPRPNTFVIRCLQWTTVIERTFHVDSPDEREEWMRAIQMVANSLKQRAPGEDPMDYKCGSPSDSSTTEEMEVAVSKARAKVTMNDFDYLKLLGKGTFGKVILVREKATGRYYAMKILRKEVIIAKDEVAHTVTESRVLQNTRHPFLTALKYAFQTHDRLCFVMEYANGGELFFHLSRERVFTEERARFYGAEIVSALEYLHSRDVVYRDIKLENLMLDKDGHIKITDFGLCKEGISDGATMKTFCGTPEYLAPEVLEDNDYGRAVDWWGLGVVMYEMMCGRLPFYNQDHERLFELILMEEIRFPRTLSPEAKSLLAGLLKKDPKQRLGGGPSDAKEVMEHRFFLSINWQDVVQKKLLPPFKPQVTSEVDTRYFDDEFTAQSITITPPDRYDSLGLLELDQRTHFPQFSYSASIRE
# Sequence of Serine/threonine-protein kinase 32B (Homo sapiens) (Q9NY57 whole entry): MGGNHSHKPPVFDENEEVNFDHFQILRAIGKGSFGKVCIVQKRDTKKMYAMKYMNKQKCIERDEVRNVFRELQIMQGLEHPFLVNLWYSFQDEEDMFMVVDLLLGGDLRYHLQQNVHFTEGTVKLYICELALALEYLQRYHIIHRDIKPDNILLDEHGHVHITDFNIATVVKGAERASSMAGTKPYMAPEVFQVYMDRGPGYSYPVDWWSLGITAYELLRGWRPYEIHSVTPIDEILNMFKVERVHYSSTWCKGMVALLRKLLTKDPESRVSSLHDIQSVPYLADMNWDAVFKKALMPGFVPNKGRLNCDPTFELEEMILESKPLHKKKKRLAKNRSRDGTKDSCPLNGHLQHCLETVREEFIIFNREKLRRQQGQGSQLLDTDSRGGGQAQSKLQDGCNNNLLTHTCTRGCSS
# Sequence of Serine/threonine-protein kinase tousled-like 2 (Homo sapiens) (Q86UE8 whole entry, looked up): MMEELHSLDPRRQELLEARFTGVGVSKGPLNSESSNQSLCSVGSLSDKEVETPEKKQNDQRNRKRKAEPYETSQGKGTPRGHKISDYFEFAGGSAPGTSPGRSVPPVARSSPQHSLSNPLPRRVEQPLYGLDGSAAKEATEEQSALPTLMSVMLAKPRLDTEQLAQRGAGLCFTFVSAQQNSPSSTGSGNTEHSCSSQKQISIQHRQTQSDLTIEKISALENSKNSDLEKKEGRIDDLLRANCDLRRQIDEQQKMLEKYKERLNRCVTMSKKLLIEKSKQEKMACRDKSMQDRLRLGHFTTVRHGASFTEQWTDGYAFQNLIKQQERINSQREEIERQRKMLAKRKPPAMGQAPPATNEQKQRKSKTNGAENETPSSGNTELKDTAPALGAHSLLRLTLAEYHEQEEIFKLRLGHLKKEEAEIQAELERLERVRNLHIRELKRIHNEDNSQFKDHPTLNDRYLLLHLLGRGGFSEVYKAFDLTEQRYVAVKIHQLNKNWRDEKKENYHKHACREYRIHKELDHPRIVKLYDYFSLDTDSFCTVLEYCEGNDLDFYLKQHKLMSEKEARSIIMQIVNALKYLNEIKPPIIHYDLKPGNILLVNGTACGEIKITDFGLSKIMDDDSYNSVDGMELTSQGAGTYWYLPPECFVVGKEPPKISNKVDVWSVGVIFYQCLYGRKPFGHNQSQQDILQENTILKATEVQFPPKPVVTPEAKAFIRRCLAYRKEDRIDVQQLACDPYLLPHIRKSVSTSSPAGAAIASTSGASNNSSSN
# Sequence of Serine/threonine-protein kinase MRCK alpha (Homo sapiens) (Q5VT25 whole entry): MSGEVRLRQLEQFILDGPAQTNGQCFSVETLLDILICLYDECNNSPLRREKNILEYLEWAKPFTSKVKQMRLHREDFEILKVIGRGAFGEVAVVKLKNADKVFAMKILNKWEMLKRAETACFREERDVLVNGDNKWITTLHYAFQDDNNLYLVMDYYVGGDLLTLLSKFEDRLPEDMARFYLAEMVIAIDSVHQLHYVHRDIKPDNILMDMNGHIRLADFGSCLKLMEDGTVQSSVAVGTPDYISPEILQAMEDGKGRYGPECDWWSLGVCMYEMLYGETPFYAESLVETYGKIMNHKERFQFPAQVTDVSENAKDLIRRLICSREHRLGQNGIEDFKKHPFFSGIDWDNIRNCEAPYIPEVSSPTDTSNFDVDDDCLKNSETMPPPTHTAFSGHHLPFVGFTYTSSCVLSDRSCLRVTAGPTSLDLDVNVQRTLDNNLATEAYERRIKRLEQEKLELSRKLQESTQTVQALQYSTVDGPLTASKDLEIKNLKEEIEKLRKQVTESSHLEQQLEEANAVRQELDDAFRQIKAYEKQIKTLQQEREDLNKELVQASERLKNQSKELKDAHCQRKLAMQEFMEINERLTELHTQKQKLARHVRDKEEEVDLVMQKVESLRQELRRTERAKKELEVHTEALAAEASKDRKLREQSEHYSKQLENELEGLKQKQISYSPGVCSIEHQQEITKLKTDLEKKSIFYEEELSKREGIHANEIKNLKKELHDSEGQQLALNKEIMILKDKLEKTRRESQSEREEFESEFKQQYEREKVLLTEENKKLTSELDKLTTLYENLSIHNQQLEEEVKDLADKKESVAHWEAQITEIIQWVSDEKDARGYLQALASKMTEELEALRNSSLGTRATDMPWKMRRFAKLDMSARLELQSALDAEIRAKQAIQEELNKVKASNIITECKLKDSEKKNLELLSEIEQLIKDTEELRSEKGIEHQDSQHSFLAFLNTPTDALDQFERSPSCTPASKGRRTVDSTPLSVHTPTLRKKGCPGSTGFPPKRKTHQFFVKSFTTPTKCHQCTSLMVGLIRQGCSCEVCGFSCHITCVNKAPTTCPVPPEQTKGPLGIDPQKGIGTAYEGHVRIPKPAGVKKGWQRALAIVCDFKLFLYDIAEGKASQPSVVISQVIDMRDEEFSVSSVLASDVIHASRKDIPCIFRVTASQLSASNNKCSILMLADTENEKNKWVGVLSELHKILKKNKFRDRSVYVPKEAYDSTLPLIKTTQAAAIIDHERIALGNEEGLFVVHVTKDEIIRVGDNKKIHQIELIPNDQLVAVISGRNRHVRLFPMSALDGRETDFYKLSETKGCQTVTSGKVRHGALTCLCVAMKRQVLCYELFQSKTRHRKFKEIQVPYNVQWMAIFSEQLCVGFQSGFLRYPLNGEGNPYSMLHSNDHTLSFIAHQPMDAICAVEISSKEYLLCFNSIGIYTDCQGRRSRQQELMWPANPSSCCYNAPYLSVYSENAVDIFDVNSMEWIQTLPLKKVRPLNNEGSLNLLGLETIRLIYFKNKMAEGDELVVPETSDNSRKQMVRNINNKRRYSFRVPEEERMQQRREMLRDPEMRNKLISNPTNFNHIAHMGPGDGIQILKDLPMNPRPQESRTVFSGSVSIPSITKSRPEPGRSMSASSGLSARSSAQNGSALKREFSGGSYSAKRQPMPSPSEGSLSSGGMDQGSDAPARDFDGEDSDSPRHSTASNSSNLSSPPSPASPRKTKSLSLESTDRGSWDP
# Sequence of Epidermal growth factor receptor (Homo sapiens) (P00533 whole entry): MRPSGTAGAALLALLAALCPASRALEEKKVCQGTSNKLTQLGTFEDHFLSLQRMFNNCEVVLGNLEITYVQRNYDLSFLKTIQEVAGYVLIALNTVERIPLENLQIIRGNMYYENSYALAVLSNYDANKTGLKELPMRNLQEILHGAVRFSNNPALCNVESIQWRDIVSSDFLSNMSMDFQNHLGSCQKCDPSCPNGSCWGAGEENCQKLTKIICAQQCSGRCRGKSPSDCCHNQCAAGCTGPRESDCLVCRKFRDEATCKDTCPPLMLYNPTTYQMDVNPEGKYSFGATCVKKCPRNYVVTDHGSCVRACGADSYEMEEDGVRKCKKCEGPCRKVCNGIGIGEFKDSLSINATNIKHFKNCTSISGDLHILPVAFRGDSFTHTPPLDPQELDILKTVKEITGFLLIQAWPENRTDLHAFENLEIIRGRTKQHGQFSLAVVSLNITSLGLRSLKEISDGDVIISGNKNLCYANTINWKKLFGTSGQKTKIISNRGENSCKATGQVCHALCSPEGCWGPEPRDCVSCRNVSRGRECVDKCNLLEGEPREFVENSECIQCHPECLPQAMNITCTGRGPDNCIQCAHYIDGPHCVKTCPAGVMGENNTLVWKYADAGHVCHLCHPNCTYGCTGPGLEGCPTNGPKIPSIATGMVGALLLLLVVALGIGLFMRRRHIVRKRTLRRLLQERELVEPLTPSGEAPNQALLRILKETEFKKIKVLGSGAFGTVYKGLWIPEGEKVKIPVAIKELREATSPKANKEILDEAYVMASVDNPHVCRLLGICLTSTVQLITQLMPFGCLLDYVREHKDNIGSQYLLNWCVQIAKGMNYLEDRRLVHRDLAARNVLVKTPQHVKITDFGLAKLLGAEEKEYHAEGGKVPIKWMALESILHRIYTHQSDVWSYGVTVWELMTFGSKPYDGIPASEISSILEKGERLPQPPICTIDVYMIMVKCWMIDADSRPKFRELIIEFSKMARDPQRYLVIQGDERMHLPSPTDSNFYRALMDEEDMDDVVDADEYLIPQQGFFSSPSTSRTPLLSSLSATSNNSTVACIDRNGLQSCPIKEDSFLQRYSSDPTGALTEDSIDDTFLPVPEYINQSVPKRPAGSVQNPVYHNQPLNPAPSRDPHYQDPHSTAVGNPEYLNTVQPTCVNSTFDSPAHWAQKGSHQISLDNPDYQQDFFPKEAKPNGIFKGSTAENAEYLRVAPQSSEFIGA
# Sequence of Dual specificity protein kinase CLK4 (Homo sapiens) (Q9HAZ1 whole entry, looked up): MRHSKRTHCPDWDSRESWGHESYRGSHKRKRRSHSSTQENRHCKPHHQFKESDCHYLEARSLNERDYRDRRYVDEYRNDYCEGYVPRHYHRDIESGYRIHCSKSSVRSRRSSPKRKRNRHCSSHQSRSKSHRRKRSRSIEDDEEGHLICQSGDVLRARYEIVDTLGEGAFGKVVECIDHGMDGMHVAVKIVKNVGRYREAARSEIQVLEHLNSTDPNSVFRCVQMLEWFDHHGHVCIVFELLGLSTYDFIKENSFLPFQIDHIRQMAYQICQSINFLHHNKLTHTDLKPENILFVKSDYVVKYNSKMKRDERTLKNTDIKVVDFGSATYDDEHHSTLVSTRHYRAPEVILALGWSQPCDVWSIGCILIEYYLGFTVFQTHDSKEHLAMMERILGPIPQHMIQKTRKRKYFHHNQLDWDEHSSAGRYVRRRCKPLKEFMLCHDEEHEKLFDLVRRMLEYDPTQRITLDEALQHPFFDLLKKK
structure (smiles),measurement,setting,value
O=C(N[C@@H](C1CC1)C(F)(F)F)c1cc(-c2cnn3cc(-c4ccc(F)cc4)cnc23)cs1,inhibition,[1],0%
same,fold change (FC),[2],0
same,fold change (FC),[3],0.07
CNC(=O)c1ccccc1Oc1nc(Nc2cc(OC)c(OC)c(OC)c2)ncc1Br,inhibition,[4],2%
same,fold change (FC),[5],0.09
same,fold change (FC),[6],0.11
same,fold change (FC),[7],0.04
CC(C)[C@H](NC(=O)c1cc(-c2cnn3cc(-c4ccc(OCCN5CCCCC5)cc4)cnc23)cs1)C(F)(F)F,IC50,[8],1.6 nM
same,inhibition,[9],78%
same,inhibition,[10],11%
same,inhibition,[11],3%
same,fold change (FC),[12],0.01
same,fold change (FC),[13],0
same,fold change (FC),[14],0.06
